Results on two molecules are retold here after ChEMBL document CHEMBL4665798, “Novel Human Urate Transporter 1 Inhibitors as Hypouricemic Drug Candidates with Favorable Druggability” (J Med Chem, 2020).

Data set [1] in a line: Tmax in male Kunming mouse at 50 mg/kg, po by LC-MS/MS analysis. The note with it: in vivo. In kind it is ADME, organism-based. A digest of the protocol:
(§1)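 Male Kunming mice, ten in total, split into five groups; single oral dose in PEG 400/normal saline (70/30, v/v). Blood taken from submandibular or saphenous vein into K2EDTA tubes at 0.25, 0.5, 1, 2, 4, 8, 24, 48, 72 h. Plasma spun at about 4 °C and kept at -70 °C. Acetonitrile precipitation with dexamethasone internal standard, then LC-MS/MS against plasma standard curves.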

A short description of data set [2]: MRT (0 to infinity) in male Kunming mouse at 50 mg/kg, po by LC-MS/MS analysis. Type of data set: ADME, organism-based. The note with it: in vivo. A digest of the protocol:
as §1

Data set [3] in a line: MRT (0 to infinity) in male Kunming mouse at 500 mg/kg, po by LC-MS/MS analysis. In kind it is ADME, organism-based. The note with it: in vivo. A digest of the protocol:
(§2)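 Male Kunming mice given oral compound in PEG 400/normal saline (70/30, V/V). Blood from submandibular or saphenous vein into K2EDTA tubes at 0.25 to 72 h. Plasma spun at 3200g near 4 °C, kept -70 °C, precipitated with acetonitrile plus dexamethasone internal standard. Quantified by LC-MS/MS against spiked blank-plasma standard curves.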

Data set [4] is described as follows: Half-life in male Kunming mouse at 50 mg/kg, po by LC-MS/MS analysis. The note with it: in vivo. In kind it is ADME, organism-based. The gist of the method:
as §1

Data set [5] in a line: MRT (0 to infinity) in male Kunming mouse at 2 mg/kg, po by LC-MS/MS analysis. In kind it is ADME, organism-based. The note with it: in vivo. A digest of the protocol: as §1
For data set [6], the target named is T1, Solute carrier family 22 member 12 (Homo sapiens, UniProt Q96S37).
T1 sequence (Q96S37 whole entry): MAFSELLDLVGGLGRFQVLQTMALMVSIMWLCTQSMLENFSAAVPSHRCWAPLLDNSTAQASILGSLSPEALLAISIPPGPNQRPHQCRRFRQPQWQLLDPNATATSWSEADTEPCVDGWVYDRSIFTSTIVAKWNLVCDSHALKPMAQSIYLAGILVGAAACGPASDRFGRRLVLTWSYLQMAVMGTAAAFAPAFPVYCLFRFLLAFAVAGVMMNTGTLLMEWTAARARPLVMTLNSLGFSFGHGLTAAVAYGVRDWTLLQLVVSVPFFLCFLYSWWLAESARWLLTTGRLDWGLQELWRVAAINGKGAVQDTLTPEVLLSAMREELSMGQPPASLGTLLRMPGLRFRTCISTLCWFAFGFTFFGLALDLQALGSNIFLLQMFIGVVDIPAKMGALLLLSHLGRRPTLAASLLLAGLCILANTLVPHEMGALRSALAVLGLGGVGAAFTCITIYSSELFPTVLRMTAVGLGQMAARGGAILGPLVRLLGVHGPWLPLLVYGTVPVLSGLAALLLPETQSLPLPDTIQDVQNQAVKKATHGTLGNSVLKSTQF
Briefly: Potency index, ratio of lesinurad IC50 to test compound IC50 for inhibition of human URAT1 expressed in HEK293T cells assessed as reduction in [14C]uric acid uptake preincubated for 15 mins followed by [14C]uric acid addition by liquid scintillation counting method. Type of data set: cell-based.

Data set [7] can be described thus: AUC (0 to infinity) in male Kunming mouse at 500 mg/kg, po by LC-MS/MS analysis. The note with it: in vivo. Also noted: time infinity, route oral, dose 500 mg/kg. In kind it is ADME, organism-based. A digest of the protocol: as §2
The species entered for data set [8] is Rattus norvegicus. Briefly: Hypouricemic activity in rat model of xanthine/potassium oxonate-induced acute hyperuricemia assessed as decrease in serum uric acid level relative to control. Also noted: scale not given: the % may be the effect or the level left. Type of data set: functional.
The nature of data set [9]: AUC (0 to infinity) in male Kunming mouse at 50 mg/kg, po by LC-MS/MS analysis. In kind it is ADME, organism-based. Also on record: route oral, time infinity, dose 50 mg/kg. The note with it: in vivo. A digest of the protocol: as §1
Data set [10] can be described thus: AUC (0 to t) in male Kunming mouse at 2 mg/kg, po by LC-MS/MS analysis. Type of data set: ADME, organism-based. Also on record: dose 2 mg/kg. The note with it: in vivo. The gist of the method:
as §1

A short description of data set [11]: Half-life in male Kunming mouse at 2 mg/kg, po by LC-MS/MS analysis. Type of data set: ADME, organism-based. The note with it: in vivo. A digest of the protocol: as §1
Data set [12] is described as follows: AUC (0 to t) in male Kunming mouse at 500 mg/kg, po by LC-MS/MS analysis. Type of data set: ADME, organism-based. Also noted: dose 500 mg/kg. The note with it: in vivo. A digest of the protocol:
as §2

The species named for data set [13] is Rattus norvegicus. Briefly: Potency index, ratio of lesinurad to test compound for hypouricemic activity in rat model of xanthine/potassium oxonate-induced acute hyperuricemia assessed as decrease in serum uric acid level. In kind it is functional.
Data set [14] can be described thus: Tmax in Sprague-Dawley rat at 20 mg/kg, po by LC-MS analysis. The note with it: in vivo. In kind it is ADME, organism-based.
Data set [15] can be described thus: AUC (0 to t) in Sprague-Dawley rat at 10 mg/kg, po by LC-MS analysis. In kind it is ADME, organism-based. Also noted: dose 10 mg/kg. The note with it: in vivo. The gist of the method: (§3)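 Male Sprague-Dawley rats, two groups, dosed iv or orally; compound in PEG 400/normal saline (70/30, V/V). Oral blood from sinus jugularis at 5 min to 24 h, plasma by centrifugation at 2200 g, stored -20 °C. Plasma with internal standard precipitated by methanol, quantified by LC-MS against spiked blank-plasma standard curves. Mean ± SD, n = 5.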

Data set [16] can be described thus: AUC (0 to infinity) in Sprague-Dawley rat at 10 mg/kg, po by LC-MS analysis. Type of data set: ADME, organism-based. Also noted: time infinity, route oral, dose 10 mg/kg. The note with it: in vivo. The gist of the method: as §3
Data set [17] in a line: Cmax in Sprague-Dawley rat at 10 mg/kg, po by LC-MS analysis. In kind it is ADME, organism-based. Also noted: route oral, dose 10 mg/kg. The note with it: in vivo. A digest of the protocol:
as §3

Data set [18] is described as follows: Oral bioavailability in Sprague-Dawley rat at 10 mg/kg by LC-MS analysis. Type of data set: ADME, organism-based. The note with it: in vivo. A digest of the protocol:
as §3

Structures are written as SMILES. Some results are limits rather than exact numbers.

Regarding `CC(Sc1nc2ncccc2n1-c1ccc(C2CC2)c2ccccc12)C(=O)O` (racemic), the results for the Tmax in data set [1] and in data set [14] were 1.67 h and 2 h, respectively. The results for the mean residence time (MRT inf) in data set [2], in data set [3] and in [5] were 6.16 h, 15.7 h and 6.44 h, respectively. Moreover, the half-life (in general, how long it takes for the measured level to halve) is 7.06 h in data set [4] and 4.24 h in data set [11]. The “Ratio IC50” value in data set [6] was over 8. Moreover, the AUC(0-inf) (commonly the area under the concentration-time curve extrapolated to infinity) in data set [7] is 2960 µg·h/mL; in data set [9], 335 µg·h/mL. Further, the Activity in the data set filed under Rattus norvegicus [8] is recorded as 83.96%. In addition, the AUC(0-t) (as a rule, the area under the concentration-time curve up to a stated or last time point) in [10] was 13 µg·h/mL; in [12] it was 2960 µg·h/mL. For the same molecule, the Ratio in the data set listed under Rattus norvegicus [13] was determined as 1.6.
Turning to `O=C(CSc1nnc(Br)n1-c1ccc(C2CC2)c2ccccc12)NS(=O)(=O)c1ccc(Br)cc1`, the AUC(0-t) in [15] worked out at 19.4 µg·h/mL. In data set [16], this molecule registered a total exposure AUC(0-inf) of 19.6 µg·h/mL. In addition, the Cmax (in general, the highest concentration seen after dosing) in [17] was 3400 ng/mL. In addition, in [18], the bioavailability (usually the share of a dose that reaches the circulation, judged against a reference dose that is usually intravenous) is 63.4%.
